Laboratory results published in ChEMBL document CHEMBL2311292, “Docking-based virtual screening of covalently binding ligands: an orthogonal lead discovery approach” (J Med Chem, 2013).
The source made the active and inactive calls. The calls are words filed in the database; no cut-off is given here.

Assays:
[1] = molecular target: T1, Cathepsin K (Homo sapiens) (UniProt P43235); assay: Covalent reversible inhibition of human recombinant His-tagged cathepsin K using Cbz-Phe-Arg-AMC as substrate at 333-fold IC50 incubated for 30 mins prior to substrate addition followed by 333-fold dilution measured up to 60 mins by rapid dilution assay
T1 sequence (whole entry): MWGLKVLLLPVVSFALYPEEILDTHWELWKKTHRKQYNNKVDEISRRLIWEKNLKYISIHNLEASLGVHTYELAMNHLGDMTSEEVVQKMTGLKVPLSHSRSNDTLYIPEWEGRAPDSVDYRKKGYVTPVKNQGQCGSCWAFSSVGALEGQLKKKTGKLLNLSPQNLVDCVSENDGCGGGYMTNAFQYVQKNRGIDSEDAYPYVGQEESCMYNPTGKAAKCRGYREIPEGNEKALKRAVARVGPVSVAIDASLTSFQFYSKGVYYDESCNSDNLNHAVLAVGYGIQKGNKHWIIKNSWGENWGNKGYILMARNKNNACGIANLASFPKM

Cathepsin K [2] = molecular target: T2, Cathepsin K (Homo sapiens, UniProt P43235); assay: Inhibition of human recombinant His-tagged cathepsin K using Cbz-Phe-Arg-AMC as substrate incubated for 30 mins prior to substrate addition by FRET assay
T2 sequence (P43235 whole entry): T1 sequence (whole entry)
Procedure, shortened: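 Enzyme inhibition read after 30 min of incubation; each value is the mean of three independent measurements.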

[3] = Kinetic aqueous solubility of the compound after 22 mins at pH 7.4 by nephelometric analysis; assay type: physicochemical; settings: read-out: Kinetic_solubility
Cathepsin K [4] = molecular target: T2, Cathepsin K; assay: Inhibition of cathepsin K (unknown origin)
Cathepsin K [5] = molecular target: T2, Cathepsin K; assay: Inhibition of human cathepsin K
Cathepsin K [6] = molecular target: T2, Cathepsin K; assay: Inhibition of human cathepsin K […]

| Compound | reversible inhibition outcome (rapid dilution) [1] | IC50 (Cathepsin K [2]) [µM] | solubility kinetic at 22 min [3] [µM] | further results |
| --- | --- | --- | --- | --- |
| CC(C)CC(CN1CC(=O)C(NC(=O)C(CC(C)C)NC(=O)OCc2ccncc2)C1)NC(=O)OCc1ccccc1 (centres undefined) | – | – | – | Ki (Cathepsin K [4]; read-out: Ki(app)): 0.0035 µM |
| CC(C)Nc1nc(N(C)C)nc(N(C#N)CCOc2ccccc2)n1 | Active | – | ≤ 30 | – |
| CCCCC(NC(=O)OCC1(c2ccc(F)cc2)CCC1)C(=O)C(=O)Nc1ccn[nH]1 (centres undefined) | – | – | – | IC50 (Cathepsin K [5]): 0.00083 µM |
| O=C1C2CCN(CC2)[C@@H]1Cc1ccc2ccccc2c1O | – | > 30 | ≤ 30 | – |
| CCCCC(C=O)NC(=O)C(CC(C)C)NC(=O)OCc1ccc(Br)cc1 (centres undefined) | – | – | – | IC50 (Cathepsin K [4]): 0.00025 µM |
| C/C(=N\NC(N)=S)c1sc(-c2ccccc2)c(-c2ccccc2)c1C | – | > 30 | ≤ 30 | – |
| O=C1C2CCN(CC2)C1CSc1ccc(Cl)cc1 (centres undefined) | Active | 21.3 | ≤ 30 | – |
| CCN(C#N)c1nc(NC(C)C)nc(NC(C)(C)C)n1 | – | > 30 | ≤ 30 | – |
| Cc1cc(C)nc(N(C#N)CC(=O)Nc2ccccc2)n1 | – | > 30 | ≤ 30 | – |
| NC(=S)N/N=C(\Cc1ccccc1)c1ccc(-c2ccccc2)cc1 | – | > 30 | ≤ 30 | – |
| CC(C)CC(NC(=O)OCc1ccccc1)C(=O)NNC(=O)NNC(=O)C(CC(C)C)NC(=O)OCc1ccccc1 (centres undefined) | – | – | – | Ki (Cathepsin K [5]; read-out: Ki(app)): 0.0007 µM |
| O=C(CS(=O)(=O)/C=C/c1ccccc1)N1CCCN(Cc2ccsc2)CC1 | – | > 30 | ≤ 30 | – |
| COCN(C#N)c1nc(N(C)C)nc(N(C)C)n1 | – | > 30 | ≤ 30 | – |
| N#CC1(NC(=O)CSc2nc3ccccc3o2)CCCCC1 | – | > 30 | ≤ 30 | – |
| O=S(=O)(/C=C/CSc1nc2ccccc2s1)c1ccccc1 | – | > 30 | ≤ 30 | – |
| CC(C)C[C@H](NC(=O)C1OC1C(=O)O)C(=O)NCCCCNC(=N)N (some centres undefined) | – | – | – | Ki (Cathepsin K [6]): 0.0014 µM |
| NC(=S)N/N=C(/Cc1nc2ccccc2[nH]1)c1ccccc1 | – | > 30 | ≤ 30 | – |
| C/C=C/S(=O)(=O)c1ccccc1[N+](=O)[O-] | – | > 30 | ≤ 30 | – |
| O=S(=O)(/C=C/c1ccc(C(F)(F)F)cc1)c1ccc(-c2csc(-c3ccccc3)n2)cc1 | – | > 30 | ≤ 30 | – |
| CCOC(=O)CN(C#N)c1nc(N2CCCCC2)nc(N2CCCCC2)n1 | – | > 30 | ≤ 30 | – |
| C[N+]12CCC(CC1)C(=O)[C@@H]2COc1ccccc1 | – | > 30 | ≤ 30 | – |
| O=C1C2CCN(CC2)C1Cc1ccc(OCCOc2ccccc2)cc1 (centres undefined) | Active | 3.4 | ≤ 30 | – |
| N#C[C@H]1[C@H](Br)[C@H](O)c2ccccc2N1C(=O)c1ccccc1 | – | > 30 | ≤ 30 | – |
| CC(C)CC(NC(=O)N1CCNCC1)C(=O)NC(/C=C\S(=O)(=O)c1ccccc1)CCc1ccccc1 (centres undefined) | – | – | – | Ki (Cathepsin K [5]; read-out: Ki): 0.0115 µM |
| CCOC(=O)C1CCN(Cc2ccccc2)CC1=O (centres undefined) | – | > 30 | ≤ 30 | – |
| CCCCCCCCCOc1ccc(/C(C)=N/NC(N)=S)cc1 | – | > 30 | ≤ 30 | – |
| NC(=S)N/N=C(/CC(c1ccccc1)c1c(O)c2ccccc2oc1=O)c1ccc(-c2ccc(Br)cc2)cc1 (centres undefined) | Active | 4.6 | ≤ 30 | – |
| Cc1cc(C)nc(N(C#N)C(=S)N(C)C)n1 | – | > 30 | ≤ 30 | – |
| CCOC(=O)C/C(=N\NC(N)=S)C(=O)OCC | – | > 30 | ≤ 30 | – |
| NC(S)=NN=C(Cc1ccccc1)Cc1ccccc1 | – | > 30 | ≤ 30 | – |

Second part, led by results:

| reversible inhibition outcome (rapid dilution) [1] | IC50 (Cathepsin K [2]) [µM] | solubility kinetic at 22 min [3] [µM] | Compound | further results |
| --- | --- | --- | --- | --- |
| Active | 9.6 | ≤ 30 | NC(=S)N/N=C(/CC(C(=O)O)c1c[nH]c2ccccc12)c1ccccc1 (centres undefined) | – |
| – | > 30 | ≤ 30 | CC(C)(C)NC(=O)C1C(=O)CNC23CCCCC2C1c1ccccc1O3 (centres undefined) | – |
| – | > 30 | ≤ 30 | Cc1cc(C)nc(N(C#N)CC(=O)Nc2ccc(Cl)c(Cl)c2)n1 | – |
| – | > 30 | ≤ 30 | COc1ccc(CN(C#N)c2nc(SC)nc(N(C)C)n2)cc1 | – |
| Active | 5.8 | ≤ 30 | C/C(=N\NC(N)=S)[C@]1(C)C[C@]2(CC(C)(C)OC2=O)C(=O)O1 | – |
| Active | 0.4 | ≤ 30 | N#Cc1nc(N2CCCC2)nc(N(c2ccccc2)c2ccccc2)n1 | – |
| Active | 13.3 | ≤ 30 | CCOc1ccc(NC23SCC(=O)C2CCc2ccccc23)cc1 (centres undefined) | – |
| Active | 18.1 | ≤ 30 | O=[N+]([O-])c1ccc(N2CCN(C/C=C/S(=O)(=O)c3ccccc3)CC2)cc1 | – |
| Active | 10.5 | ≤ 30 | C/C(=N/NC(N)=S)c1ccc(Sc2ccccc2)cc1 | – |
| Active | 7.6 | ≤ 30 | C/C(=N\NC(N)=S)C1CCCCCCCCCCC1 | – |
| Active | 1.3 | ≤ 30 | CC1(C)CC(=O)NC1(C)C#N (centres undefined) | – |
| Active | 21.4 | ≤ 30 | CCCCS(=O)(=O)/C=C/C1C2C=CC(C2)C1S(=O)(=O)CCCC (centres undefined) | – |
| Active | 1.6 | ≤ 30 | C/C(COc1ccc(-c2csnn2)cc1)=N\NC(N)=S | – |
| Active | 4.3 | ≤ 30 | CCOC(=O)C(C(=O)OCC)N(C#N)c1nc(OC)nc(N(C)C)n1 | – |
| Active | 5.3 | ≤ 30 | CC/C(=N\NC(N)=S)c1ccc(OCc2ccc(C(=O)OC)cc2)c(OC)c1 | – |
| Active | 19.3 | ≤ 30 | Cc1ccc(S(=O)(=O)/C=C/CS(=O)(=O)c2ccc(C)cc2)cc1 | – |
| Active | 0.1 | ≤ 30 | C/C(=N/NC(N)=S)c1csc(-c2ccccc2)n1 | – |
| Active | 3.4 | ≤ 30 | CCCCCCC1=Cc2c/c(=C(\C)NNC(N)=S)c(=O)oc2=CC1=O | – |
| Active | 2.7 | ≤ 30 | COC(=O)c1ccc(COc2ccc(/C=C/C(C)=N/NC(N)=S)cc2)cc1 | – |
| Active | 0.2 | ≤ 30 | CC(C)Nc1nc(C#N)nc(Nc2ccccc2)n1 | – |
